In ChEMBL document CHEMBL3804761, “Synthesis of a stable and orally bioavailable englerin analogue” (Bioorg Med Chem Lett, 2016):

How the values were obtained:
Type in all cases: functional
NCI-H522 = experiment: Growth inhibition of human NCI-H522 cells assessed as cell growth at 10 uM incubated for 48 hrs by sulforhodamine B assay relative to control; conditions: NCI-H522, 48 h, read-out: Activity
How it was run: (§1)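 Run in the standard NCI 60-cell-line screen. Cells were exposed to drug for two days, and the read-out was sulforhodamine B staining. Compound was tested at a single final concentration of 10 µM in every line, and results are reported as growth percent.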

[1] = Growth inhibition of human HOP62 cells incubated for 48 hrs by sulforhodamine B assay; conditions: HOP-62, 48 h
How it was run: (§2)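 NCI 60-cell-line panel, standard protocol. Cells exposed to compound for two days, growth read by sulforhodamine B staining. Tested at five 10-fold dilutions, top concentration 100 µM, to give dose-response curves.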

[2] = Growth inhibition of human OVCAR4 cells incubated for 48 hrs by sulforhodamine B assay; conditions: OVCAR-4, 48 h; how it was run: as §2
[3] = Growth inhibition of human OVCAR4 cells assessed as cell growth at 10 uM incubated for 48 hrs by sulforhodamine B assay relative to control; conditions: OVCAR-4, 48 h, read-out: Activity; how it was run: as §1
SK-MEL-5 = experiment: Growth inhibition of human SK-MEL-5 cells assessed as cell growth at 10 uM incubated for 48 hrs by sulforhodamine B assay relative to control; conditions: SK-MEL-5, 48 h, read-out: Activity; how it was run: as §1
[4] = Growth inhibition of human HL-60(TB) cells incubated for 48 hrs by sulforhodamine B assay; conditions: HL-60, 48 h; how it was run: as §2
[5] = Growth inhibition of human HL-60(TB) cells assessed as cell growth at 10 uM incubated for 48 hrs by sulforhodamine B assay relative to control; conditions: HL-60, 48 h, read-out: Activity
How it was run: (§3)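 Single-dose screen in the NCI 60-cell-line panel at one final concentration of 10 µM. Two-day drug exposure with a sulforhodamine B endpoint. Values are growth percent for each cell line.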

[6] = Growth inhibition of human RPMI8226 cells incubated for 48 hrs by sulforhodamine B assay; conditions: RPMI-8226, 48 h; how it was run: as §2
[7] = Growth inhibition of human SF268 cells incubated for 48 hrs by sulforhodamine B assay; conditions: SF-268, 48 h; how it was run: as §2
[8] = Growth inhibition of human HOP92 cells incubated for 48 hrs by sulforhodamine B assay; conditions: HOP-92, 48 h; how it was run: as §2
[9] = Growth inhibition of human HCT15 cells incubated for 48 hrs by sulforhodamine B assay; conditions: HCT-15, 48 h; how it was run: as §2
[10] = Growth inhibition of human SNB75 cells assessed as cell growth at 10 uM incubated for 48 hrs by sulforhodamine B assay relative to control; conditions: SNB-75, 48 h, read-out: Activity; how it was run: as §1
[11] = Growth inhibition of human HCT15 cells assessed as cell growth at 10 uM incubated for 48 hrs by sulforhodamine B assay relative to control; conditions: HCT-15, 48 h, read-out: Activity; how it was run: as §1
[12] = Growth inhibition of human SF295 cells incubated for 48 hrs by sulforhodamine B assay; conditions: SF-295, 48 h; how it was run: as §2
M14 = experiment: Growth inhibition of human M14 cells assessed as cell growth at 10 uM incubated for 48 hrs by sulforhodamine B assay relative to control; conditions: M14, 48 h, read-out: Activity; how it was run: as §1
[13] = Growth inhibition of human HCC2998 cells assessed as cell growth at 10 uM incubated for 48 hrs by sulforhodamine B assay relative to control; conditions: HCC 2998, 48 h, read-out: Activity; how it was run: as §3
SR = experiment: Growth inhibition of human SR cells assessed as cell growth at 10 uM incubated for 48 hrs by sulforhodamine B assay relative to control; conditions: read-out: Activity; how it was run: as §1
MDA-MB-468 [14] = experiment: Growth inhibition of human MDA-MB-468 cells incubated for 48 hrs by sulforhodamine B assay; conditions: MDA-MB-468, 48 h; how it was run: as §2
[15] = Growth inhibition of human DU145 cells incubated for 48 hrs by sulforhodamine B assay; conditions: DU-145, 48 h; how it was run: as §2
ACHN = experiment: Growth inhibition of human ACHN cells incubated for 48 hrs by sulforhodamine B assay; how it was run: as §2
[16] = Growth inhibition of human BT549 cells assessed as cell growth at 10 uM incubated for 48 hrs by sulforhodamine B assay relative to control; conditions: BT-549, 48 h, read-out: Activity; how it was run: as §1
[17] = Growth inhibition of human SNB19 cells incubated for 48 hrs by sulforhodamine B assay; conditions: SNB-19, 48 h
How it was run: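 Tested in the standard NCI 60-cell-line protocol with two-day drug exposure and a sulforhodamine B endpoint. Compounds were first screened at a single final concentration of 10 µM, reported as growth percent. They were then run as five 10-fold dilutions starting from a high concentration of 100 µM to give dose-response curves.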

[18] = Growth inhibition of human COLO205 cells incubated for 48 hrs by sulforhodamine B assay; conditions: COLO 205, 48 h; how it was run: as §2
MDA-MB-468 [19] = experiment: Growth inhibition of human MDA-MB-468 cells assessed as cell growth at 10 uM incubated for 48 hrs by sulforhodamine B assay relative to control; conditions: MDA-MB-468, 48 h, read-out: Activity; how it was run: as §1
[20] = Growth inhibition of human SF539 cells incubated for 48 hrs by sulforhodamine B assay; conditions: SF-539, 48 h; how it was run: as §2
Malme-3M = experiment: Growth inhibition of human MALME-3M cells assessed as cell growth at 10 uM incubated for 48 hrs by sulforhodamine B assay relative to control; conditions: read-out: Activity; how it was run: as §1
K562 = experiment: Growth inhibition of human K562 cells incubated for 48 hrs by sulforhodamine B assay; conditions: K562, 48 h; how it was run: as §2
[21] = Growth inhibition of human OVCAR3 cells incubated for 48 hrs by sulforhodamine B assay; conditions: OVCAR-3, 48 h; how it was run: as §2
[22] = Growth inhibition of human PC3 cells incubated for 48 hrs by sulforhodamine B assay; conditions: PC-3, 48 h; how it was run: as §2
[23] = Growth inhibition of human OVCAR5 cells assessed as cell growth at 10 uM incubated for 48 hrs by sulforhodamine B assay relative to control; conditions: OVCAR-5, 48 h, read-out: Activity; how it was run: as §1
[24] = read-out: pLC50 (the source's name) (converted)

CC(C)[C@@]12C[C@@H](NC(=O)CO)[C@@](C)(O1)[C@@H]1CC[C@@H](C)[C@H]1[C@@H]2OC(=O)c1ccc2ccccc2c1
growth at 10 µM (NCI-H522): 77.7% | GI50 [1]: 15.1 µM | LC50 [1]: 55 µM | TGI ([1]; read-out: pTGI (converted)): 28.8 µM | GI50 [2]: 16.2 µM | LC50 (concentration killing 50% of cells) [2]: 61.7 µM | TGI ([2]; read-out: pTGI (converted)): 31.6 µM | growth at 10 µM [3]: 82.2% | growth at 10 µM (SK-MEL-5): 93.5% | GI50 [4]: 20.4 µM | CC50 [4, 24]: 87.1 µM | TGI ([4]; read-out: pTGI (converted)): 41.7 µM | growth at 10 µM [5]: 99.3% | GI50 [6]: 14.5 µM | CC50 [6, 24]: 85.1 µM | TGI ([6]; read-out: pTGI (converted)): 35.5 µM | GI50 [7]: 13.5 µM | LC50 (lethal concentration, 50% net cell kill) [7]: 57.5 µM | TGI ([7]; read-out: pTGI (converted)): 28.2 µM | GI50 [8]: 9.33 µM | LC50 [8]: 52.5 µM | TGI ([8]; read-out: pTGI (converted)): 22.9 µM | GI50 [9]: 16.6 µM | LC50 [9]: 61.7 µM | TGI ([9]; read-out: pTGI (converted)): 31.6 µM | growth at 10 µM [10]: 72.7% | growth at 10 µM [11]: 90.8% | GI50 [12]: 16.2 µM | LC50 (concentration causing 50% net cell kill) [12]: 57.5 µM | TGI ([12]; read-out: pTGI (converted)): 30.2 µM | growth at 10 µM (M14): 95.2% | growth at 10 µM [13]: 105% | growth at 10 µM (SR): 82.5% | GI50 (MDA-MB-468 [14]): 14.8 µM | CC50 (MDA-MB-468 [14]; [24]): 57.5 µM | TGI (MDA-MB-468 [14]; read-out: pTGI (converted)): 28.8 µM | GI50 [15]: 16.2 µM | CC50 [15, 24]: 56.2 µM | TGI ([15]; read-out: pTGI (converted)): 30.2 µM | GI50 (ACHN): 5.37 µM | LC50 (concentration killing 50% of cells) (ACHN): 42.7 µM | TGI (ACHN; read-out: pTGI (converted)): 17 µM | growth at 10 µM [16]: 70.2% | GI50 [17]: 16.2 µM | CC50 [17, 24]: 60.3 µM | TGI ([17]; read-out: pTGI (converted)): 31.6 µM | GI50 [18]: 19.1 µM | CC50 [18, 24]: 61.7 µM | TGI ([18]; read-out: pTGI (converted)): 34.7 µM | growth at 10 µM (MDA-MB-468 [19]): 81.5% | GI50 [20]: 15.5 µM | LC50 [20]: 55 µM | TGI ([20]; read-out: pTGI (converted)): 29.5 µM | growth at 10 µM (Malme-3M): 85.3% | GI50 (K562): 19.5 µM | CC50 (K562; [24]): 95.5 µM | TGI (K562; read-out: pTGI (converted)): 42.7 µM | GI50 [21]: 17 µM | LC50 [21]: 57.5 µM | TGI ([21]; read-out: pTGI (converted)): 30.9 µM | GI50 [22]: 12 µM | CC50 [22, 24]: 52.5 µM | TGI ([22]; read-out: pTGI (converted)): 25.1 µM | growth at 10 µM [23]: 84.5%
